Test results published in ChEMBL document CHEMBL1157295, “Polyacylated oligosaccharides from medicinal Mexican morning glory species as antibacterials and inhibitors of multidrug resistance in Staphylococcus aureus” (2006).
Values after ≈ are worked out from the molar mass of the structure shown.

How the values were obtained:
Format in all cases: functional
Staphylococcus aureus [1] = assay: Antimicrobial activity against Staphylococcus aureus ATCC 25923 by standard microdilution method
Summary of the method: (§1)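 Broth microdilution per NCCLS guidelines, at least in duplicate, in cation-adjusted Mueller-Hinton broth (20 mg/L Ca2+, 10 mg/L Mg2+). Strains were grown first on nutrient agar. Inoculum of 5 × 10^5 cfu was set in 0.9% saline against a McFarland standard. Compounds were dissolved in DMSO and given as 2-fold serial dilutions, final 1–512 µg/mL, with at most 3.125% v/v DMSO. MIC is the lowest concentration showing no visible growth.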

Staphylococcus aureus [2] = assay: Antimicrobial activity against TetK multidrug efflux pump possessing Staphylococcus aureus XU-212 by standard microdilution method; summary of the method: as §1
Staphylococcus aureus [3] = assay: Antimicrobial activity against epidemic methicillin-resistant Staphylococcus aureus 15 by standard microdilution method
Summary of the method: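 Broth microdilution following NCCLS guidelines, at least in duplicate, against EMRSA-15 (mecA) precultured on nutrient agar. Medium was cation-adjusted Mueller-Hinton broth with 20 mg/L Ca2+ and 10 mg/L Mg2+. Inoculum was 5 × 10^5 cfu in 0.9% saline, set against a McFarland standard. Compounds were dissolved in DMSO (final ≤3.125% v/v) and tested at 1–512 µg/mL in 2-fold series. MIC was the lowest concentration with no visible growth.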

Staphylococcus aureus [4] = assay: Antimicrobial activity against Staphylococcus aureus ATCC 6538
[5] = tested on: Mycobacterium tuberculosis; assay: Antimicrobial activity against Mycobacterium tuberculosis

| Structure (SMILES) | MIC (Staphylococcus aureus [1]) [µg/mL] | MIC (Staphylococcus aureus [2]) [µg/mL] | MIC (Staphylococcus aureus [3]) [µg/mL] | MIC (Staphylococcus aureus [4]) [µg/mL] | MIC [5] [µg/mL] |
| --- | --- | --- | --- | --- | --- |
| C/C=C(\C)C(=O)O[C@H]1[C@H](O)[C@@H](O)[C@H](O[C@@H]2[C@H]3OC(=O)CCCCCCCCC[C@H](CCCCC)O[C@@H]4O[C@H](C)[C@@H](O)[C@H](O)[C@H]4O[C@@H]4O[C@H](COC(=O)C(C)C)[C@@H](O)[C@H](O)[C@H]4O[C@H](O[C@H]2C)[C@@H]3OC(=O)[C@H](C)[C@@H](C)O)O[C@@H]1C [ORIZABIN X] | 16 (≈ 14.4 µM) | 32 (≈ 28.9 µM) | 4 (≈ 3.61 µM) | – | – |
| CCCCC[C@H]1CCCCCCCCCC(=O)O[C@@H]2[C@@H](O[C@@H]3O[C@H](C)[C@@H](O)[C@H](O)[C@H]3O)[C@H](C)O[C@@H](O[C@H]3[C@H](O[C@H]4[C@H](O1)O[C@H](C)[C@@H](O)[C@@H]4O)O[C@H](CO)[C@@H](O)[C@@H]3O)[C@@H]2OC(=O)[C@@H](C)CC [SCAMMONIN II] | 256 (≈ 273 µM) | 512 (≈ 545 µM) | 128 (≈ 136 µM) | – | – |
| CCCCC[C@H]1CCCCCCCCCC(=O)O[C@H]2[C@H](O)[C@@H](CO)O[C@@H](O[C@H]3[C@H](O1)O[C@H](C)[C@H](O)[C@@H]3O)[C@@H]2O[C@@H]1O[C@@H](C)[C@H](OC(=O)[C@H](C)[C@@H](C)O)[C@@H](O[C@@H]2O[C@@H](C)[C@H](O)[C@@H](O)[C@H]2O)[C@H]1OC(=O)[C@@H](C)CC [TRICOLORIN C] | 32 (≈ 30.8 µM) | 16 (≈ 15.4 µM) | 32 (≈ 30.8 µM) | 1 (≈ 0.962 µM) | 16 (≈ 15.4 µM) |
| CN(C)[C@@H]1C(O)=C(C(N)=O)C(=O)[C@@]2(O)C(O)=C3C(=O)c4c(O)cccc4[C@@](C)(O)[C@H]3C[C@@H]12 [TETRACYCLINE] | 0.08 (≈ 0.18 µM) | 64 (≈ 144 µM) | 0.15 (≈ 0.338 µM) | – | – |
| CCCCC[C@H]1CCCCCCCCCC(=O)O[C@@H]2[C@@H](O[C@@H]3O[C@H](C)[C@@H](OC(=O)[C@@H](C)CC)[C@H](O)[C@H]3O)[C@H](C)O[C@@H](O[C@H]3[C@H](O[C@H]4[C@H](O1)O[C@H](C)[C@@H](O)[C@@H]4O)O[C@H](COC(=O)[C@@H](C)CC)[C@@H](O)[C@@H]3O)[C@@H]2OC(=O)[C@@H](C)[C@H](C)O [ORIZABIN XIX] | 128 (≈ 114 µM) | 512 (≈ 456 µM) | 256 (≈ 228 µM) | – | – |
| CCCCC[C@H]1CCCCCCCCCC(=O)O[C@@H]2[C@@H](O[C@@H]3O[C@H](C)[C@@H](OC(=O)[C@@H](C)CC)[C@H](O)[C@H]3O)[C@H](C)O[C@@H](O[C@H]3[C@H](O[C@H]4[C@H](O1)O[C@H](C)[C@@H](O)[C@@H]4O)O[C@H](COC(=O)[C@H](C)[C@@H](C)O)[C@@H](O)[C@@H]3O)[C@@H]2OC(=O)[C@@H](C)CC [ORIZABIN XX] | 64 (≈ 57 µM) | > 512 | 32 (≈ 28.5 µM) | – | – |
| C/C=C(\C)C(=O)O[C@H]1[C@H](O)[C@@H](O)[C@H](O[C@@H]2[C@H]3OC(=O)CCCCCCCCC[C@H](CCCCC)O[C@@H]4O[C@H](C)[C@@H](O)[C@H](O)[C@H]4O[C@@H]4O[C@H](COC(=O)C(C)C)[C@@H](O)[C@H](O)[C@H]4O[C@H](O[C@H]2C)[C@@H]3OC(=O)[C@@H](C)[C@H](C)O)O[C@@H]1C [ORIZABIN XI] | 16 (≈ 14.4 µM) | 32 (≈ 28.9 µM) | 4 (≈ 3.61 µM) | – | – |
| C/C=C(\C)C(=O)O[C@H]1[C@H](O)[C@@H](O)[C@H](O[C@@H]2[C@H]3OC(=O)CCCCCCCCC[C@H](CCCCC)O[C@@H]4O[C@H](C)[C@@H](O)[C@H](O)[C@H]4O[C@@H]4O[C@H](COC(=O)[C@H](C)[C@@H](C)O)[C@@H](O)[C@H](O)[C@H]4O[C@H](O[C@H]2C)[C@@H]3OC(=O)C(C)C)O[C@@H]1C [ORIZABIN XII] | > 512 | > 512 | 512 (≈ 462 µM) | – | – |
| C/C=C(\C)C(=O)O[C@H]1[C@H](O)[C@@H](O)[C@H](O[C@@H]2[C@H]3OC(=O)CCCCCCCCC[C@H](CCCCC)O[C@@H]4O[C@H](C)[C@@H](O)[C@H](O)[C@H]4O[C@@H]4O[C@H](CO)[C@@H](OC(=O)[C@H](C)[C@@H](C)O)[C@H](O)[C@H]4O[C@H](O[C@H]2C)[C@@H]3OC(=O)[C@@H](C)CC)O[C@@H]1C [ORIZABIN IX] | > 512 | > 512 | 256 (≈ 228 µM) | – | – |
| C/C=C(\C)C(=O)O[C@H]1[C@H](O)[C@@H](O)[C@H](O[C@@H]2[C@H]3OC(=O)CCCCCCCCC[C@H](CCCCC)O[C@@H]4O[C@H](C)[C@@H](O)[C@H](O)[C@H]4O[C@@H]4O[C@H](COC(=O)[C@@H](C)CC)[C@@H](O)[C@H](O)[C@H]4O[C@H](O[C@H]2C)[C@@H]3OC(=O)[C@H](C)[C@@H](C)O)O[C@@H]1C [ORIZABIN XIV] | 16 (≈ 14.3 µM) | 64 (≈ 57.1 µM) | 8 (≈ 7.13 µM) | – | – |
| C/C=C(\C)C(=O)O[C@H]1[C@H](O)[C@@H](O)[C@H](O[C@@H]2[C@H]3OC(=O)CCCCCCCCC[C@H](CCCCC)O[C@@H]4O[C@H](C)[C@@H](O)[C@H](O)[C@H]4O[C@@H]4O[C@H](COC(=O)[C@@H](C)[C@H](C)O)[C@@H](O)[C@H](O)[C@H]4O[C@H](O[C@H]2C)[C@@H]3OC(=O)C(C)C)O[C@@H]1C [ORIZABIN XIII] | 8 (≈ 7.22 µM) | 32 (≈ 28.9 µM) | 8 (≈ 7.22 µM) | – | – |
| CCn1cc(C(=O)O)c(=O)c2cc(F)c(N3CCNCC3)cc21 [NORFLOXACIN] | 2 (≈ 6.26 µM) | 16 (≈ 50.1 µM) | 0.5 (≈ 1.57 µM) | – | – |
| CCCCC[C@H]1CCCCCCCCCC(=O)O[C@@H]2[C@@H](O[C@@H]3O[C@H](C)[C@@H](OC(=O)[C@@H](C)CC)[C@H](O)[C@H]3O)[C@H](C)O[C@@H](O[C@H]3[C@H](O[C@H]4[C@H](O1)O[C@H](C)[C@@H](O)[C@@H]4O)O[C@H](COC(=O)[C@@H](C)CC)[C@@H](O)[C@@H]3O)[C@@H]2OC(=O)[C@H](C)[C@@H](C)O [ORIZABIN XVIII] | 32 (≈ 28.5 µM) | 64 (≈ 57 µM) | 64 (≈ 57 µM) | – | – |
| C/C=C(\C)C(=O)O[C@H]1[C@H](O)[C@@H](O)[C@H](O[C@@H]2[C@H]3OC(=O)CCCCCCCCC[C@H](CCCCC)O[C@@H]4O[C@H](C)[C@@H](O)[C@H](O)[C@H]4O[C@@H]4O[C@H](COC(=O)[C@@H](C)CC)[C@@H](O)[C@H](O)[C@H]4O[C@H](O[C@H]2C)[C@@H]3OC(=O)[C@@H](C)[C@H](C)O)O[C@@H]1C [ORIZABIN XV] | 128 (≈ 114 µM) | 512 (≈ 457 µM) | 16 (≈ 14.3 µM) | – | – |
| CCCCC[C@H]1CCCCCCCCCC(=O)O[C@H]2[C@H](O[C@H]3[C@H](O[C@H]4[C@H](O1)O[C@H](C)[C@H](O)[C@@H]4O)O[C@H](CO)[C@@H](O)[C@@H]3O)O[C@H](C)[C@@H](O)[C@@H]2O [TRICOLORIN F] | > 512 | > 512 | > 512 | – | – |
| C/C=C(\C)C(=O)O[C@H]1[C@H](O)[C@@H](O)[C@H](O[C@@H]2[C@H]3OC(=O)CCCCCCCCC[C@H](CCCCC)O[C@@H]4O[C@H](C)[C@@H](O)[C@H](O)[C@H]4O[C@@H]4O[C@H](COC(=O)[C@H](C)[C@@H](C)O)[C@@H](O)[C@H](O)[C@H]4O[C@H](O[C@H]2C)[C@@H]3OC(=O)[C@@H](C)CC)O[C@@H]1C [ORIZABIN XVI] | 8 (≈ 7.13 µM) | 128 (≈ 114 µM) | 8 (≈ 7.13 µM) | – | – |
| CCCCC[C@H]1CCCCCCCCCC(=O)O[C@@H]2[C@@H](O[C@@H]3O[C@H](C)[C@@H](OC(=O)[C@@H](C)CC)[C@H](O)[C@H]3O)[C@H](C)O[C@@H](O[C@H]3[C@H](O[C@H]4[C@H](O1)O[C@H](C)[C@@H](O)[C@@H]4O)O[C@H](COC(=O)[C@@H](C)[C@H](C)O)[C@@H](O)[C@@H]3O)[C@@H]2OC(=O)[C@@H](C)CC [ORIZABIN XXI] | 8 (≈ 7.12 µM) | 64 (≈ 57 µM) | 16 (≈ 14.2 µM) | – | – |
| C/C=C(\C)C(=O)O[C@H]1[C@H](O)[C@@H](O)[C@H](O[C@@H]2[C@H]3OC(=O)CCCCCCCCC[C@H](CCCCC)O[C@@H]4O[C@H](C)[C@@H](O)[C@H](O)[C@H]4O[C@@H]4O[C@H](CO)[C@@H](O)[C@H](O)[C@H]4O[C@H](O[C@H]2C)[C@@H]3OC(=O)[C@@H](C)CC)O[C@@H]1C [SCAMMONIN I] | 32 (≈ 31.3 µM) | 128 (≈ 125 µM) | 32 (≈ 31.3 µM) | – | – |
| CCCCC[C@H](CCCCCCCCCC(=O)OC[C@H]1O[C@H]2O[C@H]3[C@H](O[C@@H](CCCCC)CCCCCCCCCC(=O)O[C@H]4[C@H](O[C@@H]2[C@@H](O)[C@@H]1O)O[C@H](C)[C@@H](O)[C@@H]4O)O[C@H](C)[C@H](O)[C@@H]3O)O[C@@H]1O[C@H](C)[C@H](O)[C@H](O)[C@H]1O[C@@H]1O[C@H](CO)[C@@H](O)[C@H](O)[C@H]1O[C@@H]1O[C@H](C)[C@@H](O)[C@H](O)[C@H]1O [TRICOLORIN J] | > 256 | > 256 | > 256 | – | – |
| C/C=C(\C)C(=O)O[C@H]1[C@H](O)[C@@H](O)[C@H](O[C@@H]2[C@H]3OC(=O)CCCCCCCCC[C@H](CCCCC)O[C@@H]4O[C@H](C)[C@@H](O)[C@H](O)[C@H]4O[C@@H]4O[C@H](COC(=O)[C@@H](C)[C@H](C)O)[C@@H](O)[C@H](O)[C@H]4O[C@H](O[C@H]2C)[C@@H]3OC(=O)[C@@H](C)CC)O[C@@H]1C [ORIZABIN XVII] | 8 (≈ 7.13 µM) | 32 (≈ 28.5 µM) | 8 (≈ 7.13 µM) | – | – |
